According to ChEMBL document CHEMBL4689842, “EUbOPEN Chemogenomics Library wave 1” (2021):

Legend:
Type in all cases: toxicity, cell-based
[1] = tested on: Fibroblast; assay: Multiplex assay against human fibroblast
Procedure, shortened: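 Cells were classed with CellPathfinder machine-learning gating, first as Hoechst high-intensity objects or normal cells, then (normal cells) as healthy, pyknosed or fragmented nuclei, and finally (pyknosed cells) as mitotic or apoptotic. Staining of live cells at seeding used Hoechst33342, BioTracker Green Microtubule Cytoskeleton Dye, MitoTracker Red and Annexin V Alexa Fluor 680, with imaging on a CQ1 microscope at 37°C and 5% CO2 after compound addition. Tubulin, mitochondrial-mass and membrane-permeability phenotypes are per cents of healthy-nucleus cells.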

[2] = tested on: HEK-293T; assay: Incucyte cell viability with HEK293T; conditions: human, 10 µM, compound concentration 10 uM; also: filed as whole numbers so only -1 and 0 and 1 occur
[3] = tested on: U2OS; assay: Incucyte cell viability with U2OS; conditions: human, 10 µM, compound concentration 10 uM; also: filed as whole numbers so only -1 and 0 and 1 occur
[4] = 12 h, 1 µM, compound concentration 1 uM, replicate 1
[5] = 12 h, 1 µM, compound concentration 1 uM, replicate 2
[6] = 12 h, 10 µM, compound concentration 10 uM, replicate 1
[7] = 12 h, 10 µM, compound concentration 10 uM, replicate 2
[8] = 24 h, 1 µM, compound concentration 1 uM, replicate 1
[9] = 24 h, 1 µM, compound concentration 1 uM, replicate 2
[10] = 24 h, 10 µM, compound concentration 10 uM, replicate 1
[11] = 24 h, 10 µM, compound concentration 10 uM, replicate 2
[12] = 48 h, 1 µM, compound concentration 1 uM, replicate 1
[13] = 48 h, 1 µM, compound concentration 1 uM, replicate 2
[14] = 48 h, 10 µM, compound concentration 10 uM, replicate 1
[15] = 48 h, 10 µM, compound concentration 10 uM, replicate 2
[16] = 6 h, replicate number 1, timepoint 6 hours
[17] = 12 h, replicate number 1, timepoint 12 hours
[18] = 18 h, replicate number 1, timepoint 18 hours
[19] = 24 h, replicate number 1, timepoint 24 hours

N#Cc1cccc(C(=O)Nc2cc(-c3ccccc3)nn2-c2ccccc2)c1
Population Apoptotic (%) [1, 4]: 66%
Population Fragmented Nuclei (%) [1, 4]: 21%
Population Healthy Nuclei (%) [1, 4]: 48%
Population Hoechst High Intensity Objects (%) [1, 4]: 11%
Population Membrane Permeable-Phenotype (%) [1, 4]: 22%
Population Mitochondria Different-Phenotype (%) [1, 4]: 6%
Population Mitotic Cells (%) [1, 4]: 34%
Population Normal (%) [1, 4]: 88%
Population Pyknosed Nuclei (%) [1, 4]: 30%
Population Tubulin-Different-Phenotype (%) [1, 4]: 48%
Total Cell Count [1, 4]: 186
Population Apoptotic (%) [1, 5]: 16%
Population Fragmented Nuclei (%) [1, 5]: 5%
Population Healthy Nuclei (%) [1, 5]: 84%
Population Hoechst High Intensity Objects (%) [1, 5]: 3%
Population Membrane Permeable-Phenotype (%) [1, 5]: 6%
Population Mitochondria Different-Phenotype (%) [1, 5]: 8%
Population Mitotic Cells (%) [1, 5]: 83%
Population Normal (%) [1, 5]: 96%
Population Pyknosed Nuclei (%) [1, 5]: 10%
Population Tubulin-Different-Phenotype (%) [1, 5]: 16%
Total Cell Count [1, 5]: 59
Population Apoptotic (%) [1, 6]: 50%
Population Fragmented Nuclei (%) [1, 6]: 15%
Population Healthy Nuclei (%) [1, 6]: 42%
Population Hoechst High Intensity Objects (%) [1, 6]: 8%
Population Membrane Permeable-Phenotype (%) [1, 6]: 23%
Population Mitochondria Different-Phenotype (%) [1, 6]: 15%
Population Mitotic Cells (%) [1, 6]: 50%
Population Normal (%) [1, 6]: 91%
Population Pyknosed Nuclei (%) [1, 6]: 42%
Population Tubulin-Different-Phenotype (%) [1, 6]: 82%
Total Cell Count [1, 6]: 134
Population Apoptotic (%) [1, 7]: 45%
Population Fragmented Nuclei (%) [1, 7]: 9%
Population Healthy Nuclei (%) [1, 7]: 60%
Population Hoechst High Intensity Objects (%) [1, 7]: 9%
Population Membrane Permeable-Phenotype (%) [1, 7]: 15%
Population Mitochondria Different-Phenotype (%) [1, 7]: 84%
Population Mitotic Cells (%) [1, 7]: 55%
Population Normal (%) [1, 7]: 90%
Population Pyknosed Nuclei (%) [1, 7]: 30%
Population Tubulin-Different-Phenotype (%) [1, 7]: 97%
Total Cell Count [1, 7]: 72
Population Apoptotic (%) [1, 8]: 47%
Population Fragmented Nuclei (%) [1, 8]: 17%
Population Healthy Nuclei (%) [1, 8]: 49%
Population Hoechst High Intensity Objects (%) [1, 8]: 8%
Population Membrane Permeable-Phenotype (%) [1, 8]: 34%
Population Mitochondria Different-Phenotype (%) [1, 8]: 6%
Population Mitotic Cells (%) [1, 8]: 52%
Population Normal (%) [1, 8]: 91%
Population Pyknosed Nuclei (%) [1, 8]: 33%
Population Tubulin-Different-Phenotype (%) [1, 8]: 69%
Total Cell Count [1, 8]: 180
Population Apoptotic (%) [1, 9]: 14%
Population Fragmented Nuclei (%) [1, 9]: 3%
Population Healthy Nuclei (%) [1, 9]: 86%
Population Hoechst High Intensity Objects (%) [1, 9]: 4%
Population Membrane Permeable-Phenotype (%) [1, 9]: 1%
Population Mitochondria Different-Phenotype (%) [1, 9]: 8%
Population Mitotic Cells (%) [1, 9]: 85%
Population Normal (%) [1, 9]: 95%
Population Pyknosed Nuclei (%) [1, 9]: 10%
Population Tubulin-Different-Phenotype (%) [1, 9]: 7%
Total Cell Count [1, 9]: 68
Population Apoptotic (%) [1, 10]: 45%
Population Fragmented Nuclei (%) [1, 10]: 20%
Population Healthy Nuclei (%) [1, 10]: 39%
Population Hoechst High Intensity Objects (%) [1, 10]: 6%
Population Membrane Permeable-Phenotype (%) [1, 10]: 36%
Population Mitochondria Different-Phenotype (%) [1, 10]: 4%
Population Mitotic Cells (%) [1, 10]: 54%
Population Normal (%) [1, 10]: 93%
Population Pyknosed Nuclei (%) [1, 10]: 39%
Population Tubulin-Different-Phenotype (%) [1, 10]: 93%
Total Cell Count [1, 10]: 119
Population Apoptotic (%) [1, 11]: 42%
Population Fragmented Nuclei (%) [1, 11]: 9%
Population Healthy Nuclei (%) [1, 11]: 67%
Population Membrane Permeable-Phenotype (%) [1, 11]: 30%
Population Mitochondria Different-Phenotype (%) [1, 11]: 71%
Population Mitotic Cells (%) [1, 11]: 57%
Population Pyknosed Nuclei (%) [1, 11]: 22%
Population Tubulin-Different-Phenotype (%) [1, 11]: 95%
Total Cell Count [1, 11]: 66
Population Apoptotic (%) [1, 12]: 57%
Population Fragmented Nuclei (%) [1, 12]: 31%
Population Healthy Nuclei (%) [1, 12]: 44%
Population Hoechst High Intensity Objects (%) [1, 12]: 12%
Population Membrane Permeable-Phenotype (%) [1, 12]: 26%
Population Mitochondria Different-Phenotype (%) [1, 12]: 3%
Population Mitotic Cells (%) [1, 12]: 42%
Population Normal (%) [1, 12]: 87%
Population Pyknosed Nuclei (%) [1, 12]: 24%
Population Tubulin-Different-Phenotype (%) [1, 12]: 50%
Total Cell Count [1, 12]: 166
Population Apoptotic (%) [1, 13]: 0%
Population Fragmented Nuclei (%) [1, 13]: 28%
Population Healthy Nuclei (%) [1, 13]: 69%
Population Hoechst High Intensity Objects (%) [1, 13]: 8%
Population Membrane Permeable-Phenotype (%) [1, 13]: 12%
Population Mitochondria Different-Phenotype (%) [1, 13]: 5%
Population Mitotic Cells (%) [1, 13]: 100%
Population Normal (%) [1, 13]: 91%
Population Pyknosed Nuclei (%) [1, 13]: 1%
Population Tubulin-Different-Phenotype (%) [1, 13]: 57%
Total Cell Count [1, 13]: 112
Population Apoptotic (%) [1, 14]: 41%
Population Fragmented Nuclei (%) [1, 14]: 30%
Population Healthy Nuclei (%) [1, 14]: 40%
Population Hoechst High Intensity Objects (%) [1, 14]: 12%
Population Membrane Permeable-Phenotype (%) [1, 14]: 28%
Population Mitochondria Different-Phenotype (%) [1, 14]: 4%
Population Mitotic Cells (%) [1, 14]: 58%
Population Normal (%) [1, 14]: 87%
Population Pyknosed Nuclei (%) [1, 14]: 28%
Population Tubulin-Different-Phenotype (%) [1, 14]: 95%
Total Cell Count [1, 14]: 126
Population Apoptotic (%) [1, 15]: 23%
Population Fragmented Nuclei (%) [1, 15]: 45%
Population Healthy Nuclei (%) [1, 15]: 45%
Population Hoechst High Intensity Objects (%) [1, 15]: 34%
Population Membrane Permeable-Phenotype (%) [1, 15]: 25%
Population Mitochondria Different-Phenotype (%) [1, 15]: 1%
Population Mitotic Cells (%) [1, 15]: 76%
Population Normal (%) [1, 15]: 65%
Population Pyknosed Nuclei (%) [1, 15]: 9%
Total Cell Count [1, 15]: 214
Growth Rate ([2]; 0 h, replicate number 1, timepoint 0 hours): 0
Growth Rate [2, 16]: 0
Growth Rate [2, 17]: 0
Growth Rate [2, 18]: 0
Growth Rate [2, 19]: 0
Growth Rate ([3]; 0 h, replicate number 2, timepoint 0 hours): 0
Growth Rate [3, 16]: 0
Growth Rate [3, 17]: 0
Growth Rate ([3]; 12 h, replicate number 2, timepoint 12 hours): 1
Growth Rate [3, 18]: 0
Growth Rate [3, 19]: 0
